The text below walks through data of the RNAGym collection of RNA variant scans (doi:10.1101/gad.245936.114).

To fix the notation:
B1: tRNA (parent)
chain: CUCUCGGUAGCCAAGUUGGUUUAAGGCGCAAGACUUUAAUUUAUCACUACGAAAUCUUGAGAUCGGGCGUUCGACUCGCCCCCGGGAGAUUUUUUCCUCGAGCAA

Variants at the floor of the assay were thinned out.

This data set covers variants of B1. Put plainly: nonsense suppression (GFP-seq) (ratio to wild type); higher = more function; SUP4oc tRNA, yeast GFP reporter sort-seq. The procedure, abridged: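 Yeast were grown in raffinose/galactose medium with 80 mg/L adenine, each strain bearing a genome-integrated ochre-suppressor tRNA variant from a ~3% random-mutation library, a galactose-driven GFP ochre reporter, and RFP. After sorting into GFP/RFP bins, every bin was sequenced on an Illumina platform at phred ≥30. The GFPSEQ value, a measure of nonsense suppression, is the weighted bin median GFP/RFP relative to the unmutated parent tRNA, using each variant's estimated cell share per bin as the weight. Only variants with ≥100 reads and ≥30 cells were included.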
CUCUCGGUAGCCAAGUUGGUUCAACGCGCAAGACUUUAAUUUAUCACUACGAAAUCUUGAGAUCGGGCGUUCGACUCGCCCCCGGGAGAUUUUUUCCUCGAGCAA: the nonsense suppression was found to be 0.0473. Consider CUCUCGGUAGCCAAGUUGGUUCAAGGCGCAAGACUUUAAUUUAUCACUACGAAAUCUUGAAAUCGGGCGUUCGACUCGUCCCCGGGAGAUUUUUUCCUCGAGCAA, for which the nonsense suppression was 0.197. For CUCUCGGUAGCCAAGUUGGUUCAAGGCGCAAGACUUUAAUUUAUCACUACGAAAUCUUGAUACCGGGCGUUCGACUCGCCCCCGGGAGAUUUUUUCCUCGAGCAA the value was 0.17; for CUCUCGGUAGCCAAGUUGGUUCAAGGCGCAAGACUUUAAUUUAUCACUACGAAUUCUUGAGAUCGGGCGUUCGACUCGCCCCCGGGAGAUUUUUUCCUCGAGCAA, 1.05; for CUCUCGGUAGCCAAGUUGGUUCAAGGCGCAAGACUUUAAUUUAUCACUACGAACUCUUGAGAUCGGGCGUUCGACUCGCCCCCGGGAGAUUUUUUCCUCGAGCAA, 1.2. Take CUCUCGGUAGCCAAGUUGGUUCAAGGCGCUAGACUUUAAUUUAUCACUACGAAAUCUUGAGAUCGGGCGUUCGACUCGCCCCAGGGAGAUUUUUUCCUCGAGCAA: the nonsense suppression is not above 0.026. CUCUCGGUAGCCAAGUUGGUUCAAGGCGUAAGACUUUAAUUUAUCACUACGAAAUCUUGAAAUCGGGCGUUCGACUCGCCCCCGGGAGAUUUUUUCCUCGAGCAA: the nonsense suppression was 0.386. For CUCUCGGUAGCCAAGUUGGUUGAAGGCGCGAGACUUUAAUUUAUCACUACGAAAUCUUGAGAUCGGGCGUUCGACUCGCCCCCGGGAGAUUUUUUCCUCGAGCAA the value was 0.781.

As to CUCUCGGUAGCCAAGUUGGUUGAAGGCGCUAGACUUUAAUUUAUCACUACGAAAUCUUGAGAUCGGGCGUUCGACUCGCCCCCGGGAGAUUUUUUCCUCGAGCAA, the nonsense suppression came to 0.184. Next, CUCUCGGUAGCCAAGUUGGUUCAAGGCGCAAGACUUUAAUUUAUCACUACGAAAUCUUGAGAUCGGGCGUUCGACCCGCCCCCGGGAGAUUUUUUCCUCGAGCAA: 1.02.

On to CUCUCGGUAGCCAAGUUGGUUCAAGGCGCCAUACUUUAAUUUAUCACUACGAAAUCUUGAGAUCGGGCGUUCGACUCGCCCGCGGGAGAUUUUUUCCUCGAGCAA, for which the nonsense suppression is not above 0.026. With CUCUCGGUAGCCAAGUUGGUUGAAGGCGCAUGACUUUAAUUUAUCACUACGAAAUCUUGAGACCGGGCGUACGACUCGCCCCCGGGAGAUUUUUUCCUCGAGCAA, the nonsense suppression was not above 0.026. CUCUCGGUAGCCAAGUUGGUUCAAGGCGCAAGACUUUAAUUUAUCACUACGAAAUCUUGAGAUCGGGUGUUCGACUCGCCCCCGGGAGAUUUUUUCCUCGAGCAA: the nonsense suppression stood at 1.16.

In the case of CUCUCGGUAGCCAAGUUGGUUCAAGGCGCAAGGCUUUAAUUUAUCACUACGAAAUCUUAAGAUCGGGCGUUCGACUCGCCCCCGGGAGAUUUUUUCCUCGAGCAA, the nonsense suppression is not above 0.026. With CUCUCGGUAGCCAAGUUGGUUGAAGGCGCAAGACUUUAAUUUAUCACUACGAAGUCUUGAGAUCGGGCGUUCAACUCGCCCCCGGGAGAUUUUUUCCUCGAGCAA, the nonsense suppression was not above 0.026.

For the variant CUCUCGGUAGCCAAGUUGGUUGAAGGCGCAAGACUUUAAUUUAUCACUACGAAUUCUUGAGAUCGGGCGUUCGACUCGCCCCCGGGAUAUUUUUUCCUCGAGCAA, the nonsense suppression was not above 0.026. For CUCUCGGUAGCCAAGUUGGUUGAAGGCGCAAGACUUUAAUUUAUCACUACGAAAUCUUGAGAUCGGGCGUUCGACUCACCCCCGGGAGAUUUUUUCCUCGAGCAA the value was 0.173; for CUCUCGGUAGCCAAGUUGGUUGAAGGCGCAAGACUUUAAUUUAUCACUACGAAAUCUUGAGAUCGGGCGUUCGACUCUCCCCCGGGAGAUUUUUUCCUCGAGCAA, 0.112. As for CUCUCGGUAGCCAAGUUGGUUGAAGGCGCAAGACUUUAAUUUAUCACUACGAAAUCUUGAGAUCGGGCGUUCGACUCCCCCCCGGGAGAUUUUUUCCUCGAGCAA, the nonsense suppression came out at 0.0318. For CUCUCGGUAGCCAAGUUGGUUCAAGGCGCAAGACUUUAAUUUAUCACUACGAAAUCUUGAGACCGGGUGUUCGACUCGCCCCCGGGAGAUUUUUUCCUCGAGCAA the value was 0.0629.

For the variant CUCUCGGUAGCCAAGUUGGUUCAAGGCGCAAGACUUUAAUUUAUCACUACGAAAUCUGGAGAUCGGGCGUUCGACUCGCCCCCGGGAGAUUUUUUCCUCGAGCAA, the nonsense suppression was not above 0.026. For CUCUCGGUAGCCAAGUUGGUUCAACGCGCAACACUUUAAUUUAUCACUACGAAAUCUUGAGCUGGGGCGUUCGACUCGCCCCCGGGAGAUUUUUUCCUCGAGCAA the value was not above 0.026; for CUCUCGGUAGCCAAGUUGGUUCAUGGCGUGAGACUUUAAUUUAUCACUACGAAAUCUUGAGAUCGGGCGUUCGACUCGCCCCCGGGAGAUUUUUUCCUCGAGCAA, 0.0731. Next, CUCUCGGUAGCCAAGUUGGUUGAAUGCGCAAGACUUUAAUUUAUCACUACGAAAUCUUGAGAUCGAGCGUUCGACUCGCCCCCGGGAGGUUUUUUCCUCGAGCAA: not above 0.026; CUCUCGGUAGCCAAGUUGGUUCAAGGCGCAAGACUUUAAUUUAUCACUACGAAAUCUUGAGAUCGGGCGCUCAACUCGCCCCCGGGAGAUUUUUUCCUCGAGCAA: not above 0.026. Regarding CUCUCGGUAGCCAAGUUGGUUCAAGGCGCAAGACUUUAAUUUAUCACUACGAAAUCUUCAGAUCGGGCGUUCGACUCGCCCCCGGGAGAUUUUUUCCUCGAGCAA, the nonsense suppression was not above 0.026.

On to CUCUCGGUAGCCAAGUUGGUUCAAGGCGCAAGUCUUUAAUUUAUCACUACGAAAUCUUGAGAUCGGGCGUUCGACUCGCCCCCGGGAGAUUUUUUCCUCGAGCAA, for which the nonsense suppression was found to be 0.202.

Turning to CUCUCGGUAGCCAAGUUGGUUGAAGGCGCAAGAAUUUAAUUUAUCACUACGAAAUCUUGAGAUCGGGCGUUCGACUCGCCCCCGAGAGAUUUUUUCCUCGAGCAA, the nonsense suppression was not above 0.026. For the variant CUCUCGGUAGCCAAGUUGGUUGAAGGCGCAAGACUUUAAUUUAUCACUACGAAAUCUUGAGAUCGGGCGUUCGACUCGCCCUCGGGAGAUUUUUUCCUCGAGCAA, the nonsense suppression came out at 0.913. As for CUCUCGGUAGCCAAGUUGGUUGAAGGCGCAAGACUUUAAUUUAUCACUACGAAAUCUUGAGAUCGGGCGUUCGACUCGCCCCCGGGGGAUUUUUUCCUCGAGCAA, the nonsense suppression was 0.886. For CUCUCGGUAGCCAAGUUGGUUGAAGGCGCAAGACUUUAAUUUAUCACUACGAAAUCUUGAGAUCGGGCGUUCGAAUCGCCCCCGGGAGAUUUUUUCCUCGAGCAA the value was 0.927; for CUCUCGGUAGCCAAGUUGGUUGAAGGCGCAAGACUUUAAUUUAUCACUACGAAAUCUUGAGAUCGGGCGUUCGAUUCGCCCCCGGGAGAUUUUUUCCUCGAGCAA, 0.981. Take CUCUCGGUAGCCAAGUUGGUUGAAGGCGUAAGACUUUAAUUUAUCACUACGAAAUCUUGAGAUCGGGCGUUCGACUCGCCCCCGGGAGAUUUUUUCCUCGAGCAA: the nonsense suppression is 1.15.

As for CUCUCGGUAGCCAAGUUGGUUCAAGGCGCAAGACUUUAAUUUAUCACUACGAAAUCUUGAGAUCGGGCGUUCGACUCGCCCCCGGGGGAUUUUUUCCUCGAGCAA, the nonsense suppression is 0.724.

In the case of CUCUCGGUAGCCAAGUUGGUUCAAGGCGCAAGACUUUAAUUUAUCACUACGAAAUCUUGAGAUCGGGCGUUCGACUCCCCCCCGGGAGAUUUUUUCCUCGAGCAA, the nonsense suppression is 0.195.

On to CUCUCGGUAGCCAAGUUGGUUCAAGGCGCAAGAGUUUAAUUUAUCACUACGAAAUCUUGAGAUCGGGCGUUCGACUCGCCCCCGGGAAAUUUUUUCCUCGAGCAA, for which the nonsense suppression was not above 0.026. Next, CUCUCGGUAGCCAAGUUGGUUCAAGGCGCAAGACUUUAAUUUAUCACUACGAAAUCUUGCAAUCGGGCGUUCGACUCGCCCCCGGGAGAUUUUUUCCUCGAGCAA: 0.176; CUCUCGGUAGCCAAGUUGGUUGAAGGCGCAAGACUUUAAUUUAUCACUACGAAUUCUUGAGAUCGGGCGUUCGACUCGCCCCCGGGAGAUUUUUUCCUCGAGCAA: 1.12. Next, CUCUCGGUAGCCAAGUUGGUUGAAGGCGCAAGACUUUAAUUUAUCACUACGAAAUCUUGAGAUCGGGCGUUCGACUCGCCCCCGGGAGAUUUUUUCCUCGAGCAA: 0.989; CUCUCGGUAGCCAAGUUGGUUGAAGGCGCAAGACUUUAAUUUAUCACUACGAAAUCUUGCGAUCGGGCGUUCGACUCGCCCCCGGGAGAUUUUUUCCUCGAGCAA: 0.175; CUCUCGGUAGCCAAGUUGGUUCAAGACGCAAGACUUUAAUUUAUCACUACGAAAUCGUGAGAUCGGGCGUUCGACUCGCCCCCGGGAGAUUUUUUCCUCGAGCAA: not above 0.026. Take CUCUCGGUAGCCAAGUUGGUUGAAGGCGCAAGACUUUAAUUUAUCACUACGAAAUCUUGAGAUCGGGGGUUCGACUCGCCCCCGGGAGAUUUUUUCCUCGAGCAA: the nonsense suppression was not above 0.026. Turning to CUCUCGGUAGCCAAGUUGGUUCAAGGCGCAAGACUUUAAUUUAUCACUACGAAAUCUUGAGAUCGGGCGUUCAACUCGCCCCCGGGAGAUUUUUUCCUCGAGCAA, the nonsense suppression stood at 0.848. For CUCUCGGUAGCCAAGUUGGUUCAAGGCGCAAGACUUUAAUUUAUCACUACGAAAUUUUGAGAUCGGGCGUUCGACUCGCCCCCGGGAGAUUUUUUCCUCGAGCAA the value was 0.0509.

As to CUCUCGGUAGCCAAGUUGGUUGAAGGCGUAAAACUUUAAUUUAUCACUACGAAAUCUUGAGAUCGGGCGUUCGACUCGCCCCCGGGAGAUUUUUUCCUCGAGCAA, the nonsense suppression was not above 0.026. Turning to CUCUCGGUAGCCAAGUUGGUUCAAGGCGCAAGACUUUAAUUUAUCACUACGAAAUCUUGAGACCGGGCGUUCGACUCGCCCCCGGGAGAUUUUUUCCUCGAGCAA, the nonsense suppression amounted to 1.2.

Consider CUCUCGGUAGCCAAGUUGGUUGAAGGCGCAUGACUUUAAUUUAUCACUACGAAAUCUUGAGAUCGGGCGUUCGACUCGCCCCCGGGAGAUUUUUUCCUCGAGCAA, for which the nonsense suppression was 0.0872.

With CUCUCGGUAGCCAAGUUGGUUCAAGGCGCAGGACUUUAAUUUAUCACUACGAAAUCUUGAGAUCGGGCGUUCGCCUCGCCCCCGGGAGAUUUUUUCCUCGAGCAA, the nonsense suppression is not above 0.026. Turning to CUCUCGGUAGCCAAGUUGGUUCACGGCGCAAGACUUUAAUUUAUCACUACGAAAUCUUGAGAUCGGGCGUUCGACUCGCCCCCGGGAGAUUUUUUCCUCGAGCAA, the nonsense suppression amounted to 1.01. For CUCUCGGUAGCCAAGUUGGUUGACGGCGCAAGACUUUAAUUUAUCACUACGAAAUCUUGAGAUCGGGCGUUCGACUCGCCCCCGGGAGAUUUUUUCCUCGAGCAA the value was 0.817; for CUCUCGGUAGCCAAGUUGGUUGAAGGCUCAAGACUUUAAUUUAUCACUACGAAAUCUUGAGUUCGGGCGUUCUACUCGCCCCCGGGAGAUUUUUUCCUCGAGCAA, not above 0.026. In the case of CUCUCGGUAGCCAAGUUGGUUGAAGGCGCAAGACUUUAAUUUAUCACUACGAAAUCUUGAGAUCGGGCGUUCAACUCGCCCCCGGGAGAUUUUUUCCUCGAGCAA, the nonsense suppression is 0.854.

Turning to CUCUCGGUAGCCAAGUUGGUUCAAGGCGCAAGACUUUAAUUUAUCACUACGAAAUCUUGAGAUCGGGCGUUCAACUCGCUCCCGGGAGAUUUUUUCCUCGAGCAA, the nonsense suppression turned out to be 0.0265. Turning to CUCUCGGUAGCCAAGUUGGUUGAAUGCGCAAGACUUUAAUUUAUCACUACGAAAUCUUGAGAUCGUGCGUUCGACUCGCCCCCGGGAGAUUUUUUCCUCGAGCAA, the nonsense suppression is not above 0.026.
